High-throughput results as filed in PubChem.
Arrestin-AP2 inh = inhibitors of beta-arrestin/AP2 binding, primary screen, biochemical, GPCR trafficking, flow cytometry. inhibition, % at 10 µM. AID 504490, 2011. FITC-arrestin peptide / GST-AP2 beads; AP2 beta2 appendage carries R879A mutation. 340,000 compounds, 0.31% hits;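 active means inhibition above a set limit, near 3 SD of compounds lacking own fluorescence, cut at about 54% in these data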
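System: GST-AP2 R879A glutathione beads | Also added: FITC-arrestin peptide, 50 nM | Times: 12 min plus 1 h, RT | Signal: Bead flow cytometry, FITC channel | Buffer or medium: PBS with 0.05% Tween 20 and 0.1% BSA | Read-out basis: Percent drop in bead-associated FITC signal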
GalR3 antag = GalR3 antagonists in HEK293 cells, primary screen, cell-based, fluorescence readout; Galanin receptor type 3 (Homo sapiens), O60755; HEK293 GalR3-CNG cAMP membrane potential fluorescence; galR3 body fused to GalR1 C-terminus; inhibition, % at 3 µM; 360,000 compounds, 0.44% hits;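 active means inhibition above the screen-wide average plus 3 SD, cut at about 13% in these data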;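 further: forskolin and galanin both at EC90 stimulate the cells; cAMP rise reported by CNG channel membrane potential dye signal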
GC-B act = human GC-B receptor activators, primary screen, HEK293 GC-B cells, cGMP TR-FRET, EC30 CNP | Atrial natriuretic peptide receptor 2 (Homo sapiens), P20594 | 0% at EC30 CNP, 100% saturating CNP | 370,000 compounds, 0.11% hits | AID 1920062, 2024 | activation, % at 10 µM;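 active means activation at 10 µM reaching about 35% in either raw or pattern-adjusted values, limit read from the data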
GC-A act = GC-A stimulated cGMP production enhancers – HEK293 GC-A cells, cGMP TR-FRET, EC30 ANP, primary screen. Atrial natriuretic peptide receptor 1 (Homo sapiens), P16066. 0% at EC30 ANP, 100% saturating ANP. activation, % at 10 µM. 370,000 compounds, 0.14% hits; in the data active means activation above about 40%
Target sequence (P16066 whole entry, looked up): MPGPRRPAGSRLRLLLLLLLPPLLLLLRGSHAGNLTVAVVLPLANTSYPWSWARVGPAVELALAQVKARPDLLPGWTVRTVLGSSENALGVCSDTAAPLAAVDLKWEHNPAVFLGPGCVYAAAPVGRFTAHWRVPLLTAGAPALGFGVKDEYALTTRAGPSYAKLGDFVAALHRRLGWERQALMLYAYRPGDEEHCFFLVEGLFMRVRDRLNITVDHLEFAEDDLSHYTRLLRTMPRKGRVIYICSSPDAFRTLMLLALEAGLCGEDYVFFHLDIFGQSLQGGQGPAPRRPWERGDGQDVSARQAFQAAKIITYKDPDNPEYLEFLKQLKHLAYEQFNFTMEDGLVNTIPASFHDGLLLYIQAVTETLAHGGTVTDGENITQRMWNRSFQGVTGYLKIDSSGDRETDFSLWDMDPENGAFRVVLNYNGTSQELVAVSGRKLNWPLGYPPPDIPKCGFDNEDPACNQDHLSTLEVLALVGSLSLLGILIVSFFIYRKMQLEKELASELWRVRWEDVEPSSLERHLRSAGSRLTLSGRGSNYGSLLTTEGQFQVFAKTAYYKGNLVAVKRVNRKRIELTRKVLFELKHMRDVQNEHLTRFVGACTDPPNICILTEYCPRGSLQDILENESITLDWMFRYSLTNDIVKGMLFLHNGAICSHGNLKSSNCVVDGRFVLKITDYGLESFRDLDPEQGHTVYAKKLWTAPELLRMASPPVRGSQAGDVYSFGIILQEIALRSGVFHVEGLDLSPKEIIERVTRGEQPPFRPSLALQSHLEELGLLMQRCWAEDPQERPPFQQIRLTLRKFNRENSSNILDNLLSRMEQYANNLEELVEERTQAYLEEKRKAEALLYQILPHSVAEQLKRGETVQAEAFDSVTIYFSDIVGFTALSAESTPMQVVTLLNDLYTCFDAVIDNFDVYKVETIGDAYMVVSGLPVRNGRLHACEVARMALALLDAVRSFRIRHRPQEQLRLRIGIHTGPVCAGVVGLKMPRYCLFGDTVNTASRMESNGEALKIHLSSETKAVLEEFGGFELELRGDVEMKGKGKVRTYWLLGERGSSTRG
Arr AP2 CP1 = inhibitors of arrestin peptide binding to AP2, confirmation, biochemical, cherry pick 1, flow cytometry beads. GST-AP2 beads, FITC arrestin peptide binding; GST-fused beta2-adaptin appendage, R879A mutant. 1,300 compounds, 2% hits. shares compounds with Arrestin-AP2 inh. inhibition, % at 10 µM. AID 504908, 2011;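 active means inhibition above a set limit, roughly 3 SD of non-fluorescent compound noise, cut at about 38% in these data; inactive means inhibition at or below that limit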;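 further: loss of bead fluorescence from 50 nM FITC arrestin peptide bound to appendage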
GST-FITC bead = GST-fluorescein capture on glutathione beads, confirmation, artefact control for arrestin-AP2 inhibitor project, biochemical, cherry pick 1, flow cytometry; shares compounds with Arrestin-AP2 inh; GST-fluorescein binding to GSH beads, fluorescence, counter-screen; inhibition, % at 10 µM; 1,300 compounds, 2% hits;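 active means inhibition above 50%, about 3 SD of the inhibition seen with non-fluorescent compounds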;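 further: fluorescein maleimide labelled GST captured on 4 micron glutathione beads; higher means more loss of bead fluorescence from quenching or blocked binding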
Each line names hits and unclear results; the compound was inactive in the other large screens (follow-up assays come after a bar, where shown). An excerpt weighted towards active compounds, which were near 0.94% of everything screened.

COc1cc2c(cc1OC)-c1cc(OCc3cccnc3)nc(=O)n1CC2	none
COc1ccc(NC(=O)CCN(c2ccc(OC)cc2)S(=O)(=O)c2ccc(C)c(C)c2)cc1	Arrestin-AP2 inh 65 | Arr AP2 CP1 inactive | GST-FITC bead inactive
Cc1csc2c(N3CCN(C(=S)Nc4ccc(C(F)(F)F)cc4)CC3)ncnc12	none
COc1ccc(C(=O)N2CCC[C@H]2C(=O)N2CCC[C@@H]2C(=O)NCc2ccccc2)cc1F	none (no result: Arrestin-AP2 inh)
O=C(NCc1ccco1)c1cc(S(=O)(=O)N2CCCC2)ccc1Cl	Arrestin-AP2 inh 54 | Arr AP2 CP1 inactive | GST-FITC bead inactive
COc1ccc(CCC(=O)N2CCN(S(=O)(=O)c3cccc(Cl)c3)CC2)cc1	Arrestin-AP2 inh 56 | Arr AP2 CP1 inactive | GST-FITC bead inactive
CC(C)[C@@H](C)/C=C/[C@@H](C)[C@H]1CC[C@@H]2[C@]1(C)CCC1[C@]23C=C[C@]2(C[C@@H](O)CC[C@]12C)N(c1ccc(Br)cn1)O3 (some centres undefined)	none (no result: Arrestin-AP2 inh)
CCOC(=O)C1=C(COC(=O)c2ccccc2OC)NC(=O)NC1C (centres undefined)	none
Cc1ccc(-n2c(SCc3cccc(F)c3)nnc2-c2cccc(C)c2)cc1	none (no result: Arrestin-AP2 inh, GalR3 antag)
CCSCc1nnc(SCC(=O)Nc2cccc(SC)c2)n1C	Arrestin-AP2 inh 99 | Arr AP2 CP1 inactive | GST-FITC bead inactive
O=C1CN(C(=O)/C=C/c2ccc(Cl)cc2Cl)CCN1	none
COc1cccc(NC(=O)c2nn(C)c3c2CS(=O)(=O)c2ccccc2-3)c1	none
Cc1cc2c(nc1C)CCCN2Cc1ccccn1	none (no result: Arrestin-AP2 inh)
Cc1c(NC(=O)c2cccc(S(=O)(=O)N(C)c3ccccc3)c2)c(=O)n(-c2ccccc2)n1C	none
Cc1c(NC(=O)c2ccc(N(C)S(=O)(=O)c3ccccc3)cc2)c(=O)n(-c2ccccc2)n1C	Arrestin-AP2 inh 54 | Arr AP2 CP1 inactive | GST-FITC bead inactive
CC(C)C[C@H]1COc2cccc(N3CCCC3)c2S(=O)(=O)N1	none (no result: Arrestin-AP2 inh)
COc1cccc(Cn2cc(COC(=O)NCCc3c[nH]c4ccccc34)nn2)c1	none (no result: Arrestin-AP2 inh, GalR3 antag)
COC(=O)c1cc2c(c3c4ccccc4n(S(=O)(=O)c4ccccc4)c13)C(=O)N(Cc1ccc(C(F)(F)F)cc1)C2	none (no result: Arrestin-AP2 inh)
Cc1cc(N)n(Cc2ccc(Cl)cc2)n1	none
COc1ccc(Nc2c(-c3cccc(OC)c3)nc3nc(C)cc(C)n23)cc1	none (no result: Arrestin-AP2 inh)
Cc1ccc(S(=O)(=O)NC(=O)ON=Cc2ccc3c(c2)OCO3)cc1	none (no result: Arrestin-AP2 inh)
CC(C)(O)C#Cc1ccc(C(=O)N2CCCC(CNS(=O)(=O)c3cccs3)C2)o1 (centres undefined)	Arrestin-AP2 inh 61 | Arr AP2 CP1 inactive | GST-FITC bead inactive
O=C1CCc2cc(S(=O)(=O)Nc3ccc4c(c3)OCCO4)ccc2N1	none (no result: Arrestin-AP2 inh, GalR3 antag)
C=CCN1C(=O)[C@@H](CC(=O)NCc2ccc(OC)c(OC)c2)[C@]2(C(=O)OC)CCCCC=C12	none (no result: Arrestin-AP2 inh, GalR3 antag)
CCn1cc(C(=O)N2CCN(c3ccc(F)cc3)CC2)c(=O)c2ccc(C)nc21	none (no result: Arrestin-AP2 inh, GalR3 antag)
COC(=O)C1=C(C)N(C)C(=NCc2ccccc2C(F)(F)F)NC1c1ccc(C(F)(F)F)cc1 (centres undefined)	none (no result: Arrestin-AP2 inh)
CC(C)(C)c1ccc(C#C[C@@H]2C=C[C@H](O)[C@@H](COC(=O)Nc3ccccc3)O2)cc1	none (no result: Arrestin-AP2 inh)
CSc1nc2c(c(=O)n1Cc1ccccc1)SC(C)C2 (centres undefined)	Arrestin-AP2 inh 56 | Arr AP2 CP1 inactive | GST-FITC bead inactive
C=CCN1/C(=C(\C#N)C2=NS(=O)(=O)c3ccccc32)N(C)c2ccccc21	Arrestin-AP2 inh 55 | Arr AP2 CP1 inactive | GST-FITC bead inactive
Cn1nc(C(=O)Nc2ccccc2)c2c1-c1ccccc1S(=O)(=O)C2	Arrestin-AP2 inh 58 | Arr AP2 CP1 inactive | GST-FITC bead inactive
CCOC(=O)/C(C#N)=C/c1ccc(OCC(=O)Nc2cc(C)ccc2C)c(OC)c1	none
O=C(Nc1ccccc1)c1nn(-c2ccccc2)c(=O)cc1C(F)(F)F	Arrestin-AP2 inh 101 | Arr AP2 CP1 inactive | GST-FITC bead inactive
Nc1ccn([C@@H]2O[C@H](C(=O)N[C@H](Cc3ccccc3)C(=O)N3CCC(F)(F)CC3)[C@@H](O)[C@H]2O)c(=O)n1	none (no result: Arrestin-AP2 inh)
O=S(=O)(/N=C(/Nc1cccc2ccccc12)c1ccccc1)c1cccs1	Arrestin-AP2 inh 100 | Arr AP2 CP1 inactive | GST-FITC bead inactive
Cc1cc(NC(=O)C2CCCCC2)n(-c2nc3ccccc3[nH]2)n1	none
CC(C)c1nc2sc3c(NCc4ccco4)ncnc3c2c2c1COC(C)(C)C2	Arrestin-AP2 inh 101 | Arr AP2 CP1 inactive | GST-FITC bead inactive
O=C(Cc1ccc(F)cc1)N1CCC2(CC1)NCCc1[nH]cnc12	Arrestin-AP2 inh 56 | Arr AP2 CP1 inactive | GST-FITC bead inactive
COc1ccccc1C(=O)N1CCN(C(=O)[C@H](CCc2ccccc2)NC(=O)[C@H]2O[C@@H](n3cnc4c(N)ncnc43)[C@H](O)[C@@H]2O)CC1	none (no result: Arrestin-AP2 inh)
CCOC(=O)C1=C(COC(=O)C(CC)Oc2ccccc2)NC(=O)NC1C (centres undefined)	none | Arr AP2 CP1 inactive | GST-FITC bead inactive
CCCn1cnc2c(Sc3c([N+](=O)[O-])ncn3C)nc(N)nc21	none
O=C(C(=O)N1CCC(CNS(=O)(=O)c2ccc(F)cc2)CC1)c1cccs1	none (no result: Arrestin-AP2 inh)
COc1ccc(/C=C2\SC(=S)N(CCCC(=O)Nc3cc(C)on3)C2=O)cc1OC	Arrestin-AP2 inh 76 | Arr AP2 CP1 inactive | GST-FITC bead inactive
CCOC(=O)C1=C(COC(=O)C(CC)c2ccccc2)NC(=O)NC1C (centres undefined)	Arrestin-AP2 inh 67 | Arr AP2 CP1 inactive | GST-FITC bead inactive
c1ccc(-c2cnnc(SCc3cn4cccnc4n3)n2)cc1	Arrestin-AP2 inh 60 | Arr AP2 CP1 inactive | GST-FITC bead inactive
O=C(N/N=C/c1cccn1-c1ccccc1)c1ccncc1	Arrestin-AP2 inh 58 | Arr AP2 CP1 inactive | GST-FITC bead inactive
COc1ccc(F)cc1CN1CCN(C(=O)CCC(=O)Nc2nnc(CC(C)C)s2)CC1	Arrestin-AP2 inh 54 | Arr AP2 CP1 inactive | GST-FITC bead inactive
Cc1csc(=Nc2cccnc2)n1CC1CCCCC1	Arrestin-AP2 inh 70 | Arr AP2 CP1 inactive | GST-FITC bead inactive
COc1ccc(Br)cc1CNC(=O)CCNC(=O)Cn1ccc2ccccc2c1=O	Arrestin-AP2 inh 57 | Arr AP2 CP1 inactive | GST-FITC bead inactive
CC[n+]1c(/C=C/Nc2ccccc2)oc2ccc(OC)cc21	Arrestin-AP2 inh 58 | Arr AP2 CP1 inactive | GST-FITC bead inactive
